# Measurements gathered from unrelated publications.
# Protocols differ between the studies behind these lines.
# Target: Mitogen-activated protein kinase kinase kinase kinase 5 (MAP4K5, Homo sapiens, UniProt Q9Y4K4)
Compound,read-out,action,technique,concentration,quantity,result
c1ccc(N2CCN(Cc3nc4ccccc4[nH]3)CC2)nc1,binding,,competition with immobilised ligand,1 µM,remaining binding,100%
COc1ccnn2ncc(-c3ccnc(N(C)C)n3)c12,binding,,,1 µM,remaining binding,100%
C[C@@H]1CN(c2cc(-c3n[nH]c4ccc(OC5(C)CC5)cc34)ncn2)C[C@H](C)O1,cell-free assay,,competition with immobilised ligand,0.1 µM,remaining binding,100%
Cc1ccc(NC(=O)c2ccc(CN3CCN(C)CC3)cc2)cc1Nc1nc(-c2cccnc2)cs1,cell-free assay,,,0.5 µM,remaining signal,97%
COc1cc(Nc2cnc(C#N)c(O[C@H](C)CN(C)C)n2)ncc1-c1cnn(C)c1,enzyme activity,inhibitor,radiometric,1 µM,remaining activity,46%
CC(C)(O)[C@H]1CC[C@H](Nc2ccc3ncc(-c4cccc(C(F)(F)F)c4)n3n2)CC1,enzyme activity,inhibitor,,1 µM,remaining activity,83.2%
CN1CC(Oc2cnc(C#N)cc2-c2ccn3nc(NC(=O)C4CC4)cc3c2)C1,enzyme activity,inhibitor,,1 µM,inhibition,4%
FC(F)(F)Oc1cccc(-c2cnc3ccc(-c4ccncc4)nn23)c1,enzyme activity,inhibitor,radiometric,5 µM,activity vs control,74%
Cc1ccc(C(=O)Nc2ccc(CN3CCN(C)CC3)c(C(F)(F)F)c2)cc1C#Cc1cnc2cccnn12,enzyme activity,inhibitor,,23.5 nM,remaining activity,69%
N#CCCc1ccc2c(c1)-c1[nH]c3ccc([N+](=O)[O-])cc3c1CC(=O)N2,cell-free assay,,,0.5 µM,remaining signal,7.61%
CO[C@@H](C)c1c(Nc2ccc([C@H](N(C)C(=O)C3CCS(=O)(=O)CC3)C(F)(F)F)cc2)cnc2cc(Cl)nn12,cell-free assay,,competition with immobilised ligand,1 µM,remaining binding,88%
COc1cc2ncnc(Nc3ccc(Oc4ccccc4)cc3C)c2cc1OC,enzyme activity,inhibitor,,1 µM,inhibition,38%
Nc1ncnc2occ(-c3ccc(NC(=O)Nc4cc(C(F)(F)F)ccc4F)cc3)c12,cell-free assay,inhibitor,,20 µM,remaining signal,0%
O=C(Nc1cnn(-c2csc(C(=O)NC3COC3)c2)c1)Nc1ccccc1Cl,enzyme activity,inhibitor,,5 µM,remaining activity,99.1%
Clc1ccc(Nc2nnc(Cc3ccncc3)c3ccccc23)cc1,cell-free assay,,,0.5 µM,remaining signal,101%
CNCc1ccccc1-c1csc([C@H](C)Nc2nc(C)nc3cc(OC)c(OC)cc23)c1,cell-free assay,,competition with immobilised ligand,1 µM,remaining binding,100%
CC(C)(C)c1nc(-c2cccc(NS(=O)(=O)c3c(F)cccc3F)c2F)c(-c2ccnc(N)n2)s1,enzyme activity,inhibitor,radiometric,1 µM,remaining activity,90%
Cc1nc(N2CC[C@@H](O)C2)ncc1-c1cc(C(F)(F)F)cc2[nH]ncc12,binding,,competition with immobilised ligand,1 µM,remaining binding,75%
COc1cc(/C=C/C(=O)CC(=O)/C=C/c2ccc(O)c(OC)c2)ccc1O,enzyme activity,inhibitor,,1 µM,activity vs control,87%
